Results reported in ChEMBL document CHEMBL2151039, “Discovery and development of α7 nicotinic acetylcholine receptor modulators” (J Med Chem, 2011).

Tests used:
[1] = biological target: T1, 5-hydroxytryptamine receptor 3A (Homo sapiens) (UniProt P46098); assay: Binding affinity to human 5HT3 receptor at 10 uM by radioligand binding assay
T1 sequence (whole entry): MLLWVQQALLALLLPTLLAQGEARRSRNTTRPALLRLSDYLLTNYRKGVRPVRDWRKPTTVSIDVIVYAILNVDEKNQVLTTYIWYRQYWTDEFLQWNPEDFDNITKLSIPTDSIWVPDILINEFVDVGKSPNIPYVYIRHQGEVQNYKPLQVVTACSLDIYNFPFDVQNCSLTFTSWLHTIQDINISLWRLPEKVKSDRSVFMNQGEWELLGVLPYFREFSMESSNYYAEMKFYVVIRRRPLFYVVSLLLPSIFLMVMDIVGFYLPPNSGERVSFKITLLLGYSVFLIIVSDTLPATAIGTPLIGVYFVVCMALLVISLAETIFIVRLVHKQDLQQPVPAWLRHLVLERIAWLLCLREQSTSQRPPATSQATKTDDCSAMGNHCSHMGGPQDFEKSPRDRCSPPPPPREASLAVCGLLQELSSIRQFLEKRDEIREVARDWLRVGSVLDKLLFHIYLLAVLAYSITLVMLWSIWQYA

[2] = biological target: T2, Neuronal acetylcholine receptor subunit alpha-7 (Homo sapiens, UniProt P36544); assay: Displacement of [3H]-MLA from alpha7 nAChR
[3] = biological target: T3, Neuronal acetylcholine receptor subunit alpha-7 (Rattus norvegicus, UniProt Q05941); assay: Agonist activity at rat alpha7 nAchR expressed in Xenopus oocyte; assay type: functional
[4] = biological target: T2, Neuronal acetylcholine receptor subunit alpha-7; assay: Agonist activity at human alpha7 nAChR expressed in Xenopus oocytes relative to acetylcholine; assay type: functional, cell-based; conditions: Oocyte
[5] = biological target: T3, Neuronal acetylcholine receptor subunit alpha-7; assay: Displacement of [3H]A-585539 from alpha7 nAChR rat cortex
[6] = biological target: T2, Neuronal acetylcholine receptor subunit alpha-7; assay: Agonist activity at human alpha7 nAChR expressed in Xenopus oocyte; assay type: functional
[7] = biological target: Neuronal acetylcholine receptor subunit alpha-7 (Rattus norvegicus) (UniProt Q05941); assay: Agonist activity at rat alpha7 nAchR expressed in Xenopus oocyte relative to acetylcholine; assay type: functional
[8] = biological target: T2, Neuronal acetylcholine receptor subunit alpha-7; assay: Displacement of [3H]A-585539 from alpha7 nAChR human cortex
[9] = biological target: T2, Neuronal acetylcholine receptor subunit alpha-7; assay: Binding affinity to alpha7 nAChR
Cytochrome P450 2D6 = Cytochrome P450 2D6 (Homo sapiens, UniProt P10635); assay: Inhibition of CYP2D6; assay type: ADME
[10] = biological target: T2, Neuronal acetylcholine receptor subunit alpha-7; assay: Agonist activity at human alpha7 nAChR relative to control; assay type: functional
[11] = biological target: Voltage-gated inwardly rectifying potassium channel KCNH2 (Homo sapiens, UniProt Q12809); assay: Inhibition of human ERG
[12] = biological target: T2, Neuronal acetylcholine receptor subunit alpha-7; assay: Agonist activity at human alpha7 nAChR; assay type: functional
[13] = biological target: T2, Neuronal acetylcholine receptor subunit alpha-7; assay: Binding affinity to human alpha7 nAchR
[14] = biological target: T4, 5-hydroxytryptamine receptor 3A (Homo sapiens, UniProt P46098); assay: Binding affinity to 5HT3 receptor
T4 sequence (P46098 whole entry): T1 sequence (whole entry)

[15] = biological target: T2, Neuronal acetylcholine receptor subunit alpha-7; assay: Agonist activity at alpha7 nAChR at 32 uM; assay type: functional
[16] = biological target: T2, Neuronal acetylcholine receptor subunit alpha-7; assay: Agonist activity at alpha7 nAChR; assay type: functional
[17] = biological target: T2, Neuronal acetylcholine receptor subunit alpha-7; assay: Agonist activity at human alpha7 nAChR expressed in Xenopus oocytes assessed as potentiation of nicotine-induced current relative to acetylcholine; assay type: functional, cell-based; conditions: Oocyte
[18] = biological target: T4, 5-hydroxytryptamine receptor 3A; assay: Inhibition of 5HT3 receptor
Rattus norvegicus [19] = organism: Rattus norvegicus; assay: Procognitive effect in rat assessed as spartial reference memories by novel object recognition test; assay type: functional; conditions: read-out: MED
[20] = biological target: T2, Neuronal acetylcholine receptor subunit alpha-7; assay: Partial agonist activity at human alpha7 nAChR by whole cell patch clamp assay relative to acetylcholine; assay type: functional
Procedure, shortened: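 Human α7 nAChR expressed in Xenopus oocytes and in QM7 cells. Whole-cell patch-clamp recording. Agonist efficacy is given as % of the acetylcholine response, and EC50 is derived per expression system.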

[21] = biological target: T2, Neuronal acetylcholine receptor subunit alpha-7; assay: Agonist activity at human alpha7 nAChR expressed in QM7 cells; assay type: functional, cell-based
Rattus norvegicus [22] = assay: Procognitive effect in po dosed rat assessed as episodic memories by novel object recognition test; assay type: functional; conditions: read-out: MED
Procedure, shortened: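 Rats dosed orally (po) in a novel object recognition test of episodic memory. Reported as minimum effective dose (MED), in mg/kg.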

[23] = biological target: 5-hydroxytryptamine receptor 3A (Mus musculus) (UniProt P23979); assay: Antagonist activity at 5HT3 receptor expressed in N1E115 cells
[24] = biological target: Neuronal acetylcholine receptor subunit alpha-7 (Macaca mulatta, UniProt Q866A2); assay: Agonist activity at wild type monkey alpha7 nAChR by whole cell patch clamp assay; assay type: functional
[25] = biological target: T4, 5-hydroxytryptamine receptor 3A; assay: Antagonist activity at 5HT3 receptor expressed in Xenopus oocyte; assay type: functional
Rattus norvegicus [26] = organism: Rattus norvegicus; assay: Procognitive effect in rat assessed as working memories by novel object recognition test; assay type: functional; conditions: read-out: MED
[27] = biological target: T3, Neuronal acetylcholine receptor subunit alpha-7; assay: Displacement of [3H]-MLA from alpha7 nAChR in rat brain membranes; assay type: cell membranes
[28] = biological target: Neuronal acetylcholine receptor subunit alpha-7 (Macaca mulatta) (UniProt Q866A2); assay: Agonist activity at wild type monkey alpha7 nAChR by whole cell patch clamp assay relative to control; assay type: functional
Rattus norvegicus [29] = assay: Sensory gating restoration in phencyclidine-induced impairment ip dosed rat schizophrenia model; assay type: functional; conditions: read-out: MED
Procedure, shortened: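 Young and aged rats with phencyclidine-induced impairment, a model of sensory gating restoration in schizophrenia. Intraperitoneal dosing. Reported as minimum effective dose (MED), in mg/kg ip.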

[30] = biological target: Neuronal acetylcholine receptor; alpha4/beta2 (Homo sapiens, UniProt P17787+P43681); assay: Binding affinity to alpha4beta2 nAChR; assay type: protein-complex assay
Sequence of Neuronal acetylcholine receptor; alpha4/beta2 (P17787 whole entry): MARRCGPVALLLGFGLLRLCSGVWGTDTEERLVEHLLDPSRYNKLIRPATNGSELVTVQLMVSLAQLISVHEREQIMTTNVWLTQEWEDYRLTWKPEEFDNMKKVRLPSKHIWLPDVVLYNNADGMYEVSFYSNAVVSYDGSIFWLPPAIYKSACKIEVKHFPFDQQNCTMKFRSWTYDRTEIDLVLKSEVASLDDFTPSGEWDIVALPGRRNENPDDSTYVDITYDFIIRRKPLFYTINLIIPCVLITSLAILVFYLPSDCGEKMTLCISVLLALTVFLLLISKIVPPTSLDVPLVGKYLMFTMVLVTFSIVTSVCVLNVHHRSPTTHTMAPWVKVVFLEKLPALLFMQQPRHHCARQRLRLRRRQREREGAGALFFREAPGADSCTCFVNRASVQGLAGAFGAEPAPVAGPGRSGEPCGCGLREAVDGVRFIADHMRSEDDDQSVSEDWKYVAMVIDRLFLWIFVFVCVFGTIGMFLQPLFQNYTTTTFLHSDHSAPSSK
Sequence of Neuronal acetylcholine receptor; alpha4/beta2 (P43681 whole entry): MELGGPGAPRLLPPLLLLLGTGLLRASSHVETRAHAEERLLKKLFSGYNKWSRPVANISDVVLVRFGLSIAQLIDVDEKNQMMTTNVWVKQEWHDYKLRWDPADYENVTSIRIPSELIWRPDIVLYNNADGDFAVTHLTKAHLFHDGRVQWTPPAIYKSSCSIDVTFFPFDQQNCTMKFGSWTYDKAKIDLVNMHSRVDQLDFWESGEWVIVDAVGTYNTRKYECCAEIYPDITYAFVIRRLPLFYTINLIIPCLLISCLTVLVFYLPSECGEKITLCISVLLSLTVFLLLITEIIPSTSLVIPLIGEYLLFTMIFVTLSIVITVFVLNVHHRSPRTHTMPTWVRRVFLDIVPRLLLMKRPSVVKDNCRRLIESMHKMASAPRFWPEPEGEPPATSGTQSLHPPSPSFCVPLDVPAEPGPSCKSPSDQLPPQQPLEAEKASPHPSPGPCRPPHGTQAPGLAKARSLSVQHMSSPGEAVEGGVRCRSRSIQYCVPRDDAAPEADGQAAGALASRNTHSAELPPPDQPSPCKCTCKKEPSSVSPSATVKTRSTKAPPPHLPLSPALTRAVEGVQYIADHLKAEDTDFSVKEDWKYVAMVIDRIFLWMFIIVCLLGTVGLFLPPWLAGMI

T3 sequence (Q05941 whole entry): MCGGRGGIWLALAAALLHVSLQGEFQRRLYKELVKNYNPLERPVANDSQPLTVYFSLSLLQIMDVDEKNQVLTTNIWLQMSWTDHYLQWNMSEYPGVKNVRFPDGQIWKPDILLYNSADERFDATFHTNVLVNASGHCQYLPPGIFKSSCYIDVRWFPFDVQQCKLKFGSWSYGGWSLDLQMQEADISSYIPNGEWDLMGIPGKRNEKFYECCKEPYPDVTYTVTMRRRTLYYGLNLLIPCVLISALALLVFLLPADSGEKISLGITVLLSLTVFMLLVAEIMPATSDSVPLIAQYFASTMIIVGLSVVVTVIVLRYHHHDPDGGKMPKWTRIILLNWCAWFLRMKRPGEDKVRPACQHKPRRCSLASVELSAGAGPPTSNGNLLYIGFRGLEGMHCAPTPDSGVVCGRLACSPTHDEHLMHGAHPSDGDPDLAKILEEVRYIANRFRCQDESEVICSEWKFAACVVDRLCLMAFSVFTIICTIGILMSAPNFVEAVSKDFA
T2 sequence (P36544 whole entry): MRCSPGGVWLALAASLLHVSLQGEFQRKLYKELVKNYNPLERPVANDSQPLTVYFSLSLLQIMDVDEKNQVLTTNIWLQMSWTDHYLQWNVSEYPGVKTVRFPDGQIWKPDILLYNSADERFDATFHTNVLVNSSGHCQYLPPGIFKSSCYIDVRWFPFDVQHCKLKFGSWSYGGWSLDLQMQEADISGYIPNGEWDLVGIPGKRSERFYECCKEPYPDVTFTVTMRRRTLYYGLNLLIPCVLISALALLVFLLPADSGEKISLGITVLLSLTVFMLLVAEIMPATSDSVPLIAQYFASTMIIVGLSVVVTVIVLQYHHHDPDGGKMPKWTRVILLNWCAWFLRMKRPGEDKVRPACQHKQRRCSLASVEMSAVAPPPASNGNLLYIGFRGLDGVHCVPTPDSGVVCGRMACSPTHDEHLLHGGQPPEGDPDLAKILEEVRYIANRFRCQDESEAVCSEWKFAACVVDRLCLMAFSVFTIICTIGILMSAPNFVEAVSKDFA
Sequence of Cytochrome P450 2D6 (P10635 whole entry): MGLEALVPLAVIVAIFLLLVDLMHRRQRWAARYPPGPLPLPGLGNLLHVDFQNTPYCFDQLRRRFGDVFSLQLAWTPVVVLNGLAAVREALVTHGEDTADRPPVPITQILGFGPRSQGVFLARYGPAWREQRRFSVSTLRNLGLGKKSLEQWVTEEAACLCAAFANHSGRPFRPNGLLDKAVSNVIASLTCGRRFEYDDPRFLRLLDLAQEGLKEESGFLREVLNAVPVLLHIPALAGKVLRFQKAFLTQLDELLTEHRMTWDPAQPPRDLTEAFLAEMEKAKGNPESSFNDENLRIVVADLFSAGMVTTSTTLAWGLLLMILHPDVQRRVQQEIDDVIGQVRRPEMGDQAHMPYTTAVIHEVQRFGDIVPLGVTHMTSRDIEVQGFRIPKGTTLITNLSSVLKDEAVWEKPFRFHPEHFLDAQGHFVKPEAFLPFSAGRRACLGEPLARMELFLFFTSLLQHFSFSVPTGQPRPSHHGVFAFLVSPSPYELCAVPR
Sequence of Voltage-gated inwardly rectifying potassium channel KCNH2 (Q12809 whole entry): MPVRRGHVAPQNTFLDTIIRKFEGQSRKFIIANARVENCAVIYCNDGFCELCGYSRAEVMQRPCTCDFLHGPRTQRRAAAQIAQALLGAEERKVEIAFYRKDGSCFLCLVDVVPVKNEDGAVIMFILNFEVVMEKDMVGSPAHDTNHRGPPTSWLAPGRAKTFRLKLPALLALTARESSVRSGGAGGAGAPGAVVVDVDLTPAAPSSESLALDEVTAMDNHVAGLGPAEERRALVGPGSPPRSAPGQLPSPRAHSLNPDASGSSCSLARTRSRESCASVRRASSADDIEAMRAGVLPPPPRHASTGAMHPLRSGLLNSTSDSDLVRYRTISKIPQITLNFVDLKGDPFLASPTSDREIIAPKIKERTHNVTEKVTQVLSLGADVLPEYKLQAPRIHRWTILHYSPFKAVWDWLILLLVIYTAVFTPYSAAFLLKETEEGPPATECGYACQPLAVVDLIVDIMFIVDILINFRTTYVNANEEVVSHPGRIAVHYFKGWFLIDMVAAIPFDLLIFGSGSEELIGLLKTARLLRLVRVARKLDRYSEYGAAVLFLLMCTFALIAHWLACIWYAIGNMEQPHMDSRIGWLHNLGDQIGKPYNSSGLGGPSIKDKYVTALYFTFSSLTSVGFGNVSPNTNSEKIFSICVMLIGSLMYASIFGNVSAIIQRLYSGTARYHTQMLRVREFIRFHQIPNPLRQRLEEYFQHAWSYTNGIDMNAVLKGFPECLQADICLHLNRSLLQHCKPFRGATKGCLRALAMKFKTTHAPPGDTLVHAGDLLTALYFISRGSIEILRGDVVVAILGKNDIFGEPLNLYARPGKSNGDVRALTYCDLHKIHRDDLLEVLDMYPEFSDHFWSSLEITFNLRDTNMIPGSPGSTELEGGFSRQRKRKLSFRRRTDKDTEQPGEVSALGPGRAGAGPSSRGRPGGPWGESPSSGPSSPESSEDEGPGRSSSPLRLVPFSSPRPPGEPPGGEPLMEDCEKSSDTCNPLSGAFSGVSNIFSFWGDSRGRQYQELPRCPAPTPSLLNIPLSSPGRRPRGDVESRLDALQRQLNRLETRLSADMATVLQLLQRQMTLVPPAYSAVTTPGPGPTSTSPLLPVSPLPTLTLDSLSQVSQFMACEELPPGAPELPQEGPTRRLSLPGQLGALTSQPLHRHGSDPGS
Sequence of 5-hydroxytryptamine receptor 3A (Mus musculus) (P23979 whole entry, looked up): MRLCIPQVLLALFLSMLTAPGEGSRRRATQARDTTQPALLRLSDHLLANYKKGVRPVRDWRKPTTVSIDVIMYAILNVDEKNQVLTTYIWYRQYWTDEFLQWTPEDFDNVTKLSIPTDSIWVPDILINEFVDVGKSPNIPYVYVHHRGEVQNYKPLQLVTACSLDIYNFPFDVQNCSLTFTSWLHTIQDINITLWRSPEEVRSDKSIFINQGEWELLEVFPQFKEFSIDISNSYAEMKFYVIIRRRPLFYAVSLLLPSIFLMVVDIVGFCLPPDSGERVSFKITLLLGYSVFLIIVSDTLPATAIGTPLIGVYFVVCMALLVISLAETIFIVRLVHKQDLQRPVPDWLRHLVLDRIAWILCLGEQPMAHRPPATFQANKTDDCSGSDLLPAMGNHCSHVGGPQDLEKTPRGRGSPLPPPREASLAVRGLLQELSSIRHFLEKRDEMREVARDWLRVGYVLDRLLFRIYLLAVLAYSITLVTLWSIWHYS
Sequence of Neuronal acetylcholine receptor subunit alpha-7 (Rattus norvegicus) (Q05941 whole entry): as the sequence (Q05941 whole entry) above
Sequence of Neuronal acetylcholine receptor subunit alpha-7 (Macaca mulatta) (Q866A2 whole entry): as the sequence (P36544 whole entry) above, with P5Q, N193S, R208K, V395M, V398A counted along it
Sequence of Neuronal acetylcholine receptor subunit alpha-7 (Macaca mulatta, UniProt Q866A2) (Q866A2 whole entry): as the sequence (P36544 whole entry) above, with P5Q, N193S, R208K, V395M, V398A counted along it

SMILES: c1cc2cc(-c3ccc(O[C@H]4CN5CCC4CC5)nn3)ccc2[nH]1 [ABT-107]
- inhibition [1]: 4%
- Ki [2]: 7 nM
- EC50 [3]: 50 nM
- Emax [4]: 80%
- Ki [5]: 0.2 nM
- EC50 [6]: 50 nM
- Emax [7]: 80%
- Ki [8]: 0.2 nM

SMILES: O=C1O[C@]2(CN3CCC2CC3)CN1c1ccc2sccc2c1
- Ki [9]: 28 nM
- IC50 (Cytochrome P450 2D6): > 30000 nM

SMILES: c1ccc2sc(CO[C@@H]3CN4CCC3CC4)cc2c1
- Ki [9]: 13 nM

SMILES: c1cc(-c2cnc3c(c2)C[C@@]2(CN4CCC2CC4)O3)co1
- Emax [10]: 40%
- IC50 [11]: 1600 nM
- EC50 [12]: 470 nM
- Ki [13]: 0.03 nM

SMILES: O=C(N[C@H]1CN2CCC1CC2)c1cc(Cl)cc2c1OCC2
- Ki [14]: 1 nM

SMILES: c1cnc2nc(N3CCN4CCC3CC4)oc2c1
- Ki [14]: 579 nM
- Ki [9]: 30.3 nM
- Activity [15]: 220%

SMILES: O=C1O[C@]2(CN3CCC2CC3)CN1c1cccs1
- Ki [9]: 80 nM

SMILES: O=C(N[C@H]1CN2CCC1CC2)c1ccc2cc[nH]c2c1
- EC50 [16]: 100 nM

SMILES: Cc1cc(/C(=C\Nc2ccc(Cl)cc2)C(=O)Nc2ccc(Cl)cc2)on1
- fold change (FC) [17]: 2.7

SMILES: c1ccc2oc(N3CCN4CCC3CC4)nc2c1
- Ki [14]: 13 nM
- Ki [9]: 22.5 nM
- Activity [15]: 183%

SMILES: O=C(Oc1ccccc1)N1CCN2CCC1CC2
- Ki [14]: 3990 nM
- Ki [9]: 739 nM
- Activity [15]: 99%

SMILES: O=C(N[C@H]1CN2CCC1CC2)c1ccc2ccsc2c1
- Ki [14]: 174 nM
- Ki [9]: 2.1 nM
- IC50 [18]: 188 nM
- EC50 [16]: 48 nM

SMILES: O=C(N[C@@H]1CN2CCC1CC2)c1n[nH]c2ccccc12 [FACINICLINE]
- minimal effective dose (Rattus norvegicus [19]): 1 mg/kg
- Activity [20]: 63%
- EC50 [21]: 7700 nM
- minimal effective dose (Rattus norvegicus [22]): 1 mg/kg
- IC50 [23]: 32.7 nM
- Ki [18]: 2 nM
- EC50 [24]: 400 nM
- IC50 [25]: 2.8 nM
- minimal effective dose (Rattus norvegicus [26]): 1 mg/kg
- EC50 [6]: 800 nM
- Ki [27]: 10 nM
- Emax [28]: 67%
- Ki [13]: 6 nM
- minimal effective dose (Rattus norvegicus [29]): 0.03 mg/kg

SMILES: c1ccc(-c2ccc(N3CC4CNCC4C3)cn2)cc1 (stereo unspecified)
- Ki [9]: 8.4 nM
- Ki [30]: 96 nM

SMILES: O=C(CCCCN1CCCCC1)Nc1ccc(-c2cccnc2)cc1
- EC50 [16]: 350 nM

SMILES: CN1CC2CN(c3ccc(-c4ccccc4)nc3)CC2C1 (stereo unspecified)
- Ki [9]: 9.6 nM
- Ki [30]: 28000 nM

SMILES: O=C1O[C@]2(CN3CCC2CC3)CN1c1cc2ccccc2s1
- Ki [9]: 75 nM

SMILES: O=C(N[C@H]1CN2CCC1CC2)c1ccc2ccoc2c1
- Ki [14]: 310 nM
- Ki [9]: 12.5 nM
- IC50 [18]: 962 nM
- EC50 [16]: 86 nM
